Experiment [1] addresses T1, Oxytocin receptor (Rattus norvegicus) (UniProt P70536).
T1 sequence (whole entry): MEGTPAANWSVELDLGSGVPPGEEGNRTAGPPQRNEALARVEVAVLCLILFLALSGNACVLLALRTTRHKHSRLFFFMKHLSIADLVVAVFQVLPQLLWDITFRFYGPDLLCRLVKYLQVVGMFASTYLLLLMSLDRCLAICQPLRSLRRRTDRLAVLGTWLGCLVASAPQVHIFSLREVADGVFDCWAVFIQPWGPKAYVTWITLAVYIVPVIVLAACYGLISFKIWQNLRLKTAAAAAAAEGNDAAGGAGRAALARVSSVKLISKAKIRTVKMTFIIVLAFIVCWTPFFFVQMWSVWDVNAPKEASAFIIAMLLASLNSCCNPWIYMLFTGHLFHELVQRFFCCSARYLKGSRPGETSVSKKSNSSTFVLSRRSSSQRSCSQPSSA
Briefly: Agonist activity at oxytocin receptor in rat uterus. It counts as tissue-based. In outline: (§1)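 Purified analogs tested against U.S.P. Agonist activity expressed as units per mg, given as mean potency ± standard error.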

A short description of experiment [2]: Antagonist activity at oxytocin receptor in chicken assessed as inhibition of synthetic oxytocin-induced response by avian vasodepressor assay. Also noted: species or system Gallus gallus. In outline: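 Inhibitory potency given as pA2 (Schild): the negative log of the average molar antagonist concentration that reduces the response to 2x units of agonist to the level of x units of agonist.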

The species entered for the next experiment is Gallus gallus. In words: Agonist activity at oxytocin receptor in chicken by avian vasodepressor assay. In outline: as §1
The next experiment has as its target T2, Oxytocin receptor (Rattus norvegicus, UniProt P70536).
T2 sequence (P70536 whole entry): T1 sequence (whole entry)
Briefly: Antagonist activity at oxytocin receptor in rat uterus assessed as inhibition of synthetic oxytocin-induced response treated 1.5 to 2 mins prior to oxytocin challenge. The conditions noted are these: read-out: pA2 (converted). It counts as tissue-based. The procedure, abridged:
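Antagonist injected 1.5-2 min before synthetic oxytocin, giving any agonist response time to finish. Potency given as pA2 (Schild): the negative log of the average molar antagonist concentration that brings the response to 2x agonist units down to that of x units.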

Starred links: 1 amine or outer side, 2 acyl side, 3 side chain; linkers in the order of their positions; H or OH if unused. Positions of bridges follow the written chain, without caps; N, C: chain ends. Non-standard residues stand in square brackets, D forms with d. Residues, ends and D or L forms follow the SMILES beside them. hCys = N[C@@H](CCS)C(=O)O; X1 = O=C(CCCS[*:2])[*:1]; X2 = O=C(CS[*:2])[*:1]

Usually pA2 stands for the negative logarithm of the molar antagonist concentration that doubles the agonist concentration needed for the same response. In turn, `CC[C@H](C)[C@@H]1NC(=O)[C@H](Cc2ccc(O)cc2)NC(=O)CCSSCC[C@@H](C(=O)N2CCC[C@H]2C(=O)N[C@@H](CC(C)C)C(=O)NCC(N)=O)NC(=O)[C@H](CC(N)=O)NC(=O)[C@H](CCC(N)=O)NC1=O` gave an Activity in experiment [1] of 22 U/mg. In addition, the pA2 in experiment [2] was 7.57.
For the molecule `CC[C@H](C)[C@@H]1NC(=O)[C@H](Cc2ccc(O)cc2)NC(=O)CCSSC[C@H](C(=O)N2CCC[C@H]2C(=O)N[C@@H](CC(C)C)C(=O)NCC(N)=O)NC(=O)[C@H](CC(N)=O)NC(=O)[C@H](CCC(N)=O)NC1=O`, the values for the Activity (in experiment [1]; in the experiment listed under Gallus gallus) were 803 U/mg and 975 U/mg, respectively.
In experiment [1], `CC[C@H](C)[C@@H]1NC(=O)[C@H](Cc2ccc(O)cc2)NC(=O)CCCSSCC[C@@H](C(=O)N2CCC[C@H]2C(=O)N[C@@H](CC(C)C)C(=O)NCC(N)=O)NC(=O)[C@H](CC(N)=O)NC(=O)[C@H](CCC(N)=O)NC1=O` (YIQN[hCys]PLG-NH2; linker N-5 via X1) showed an Activity of 0.3 U/mg. The Kb on Oxytocin receptor was 182 nM. In addition, the pA2 in experiment [2] amounted to 7.34.
`CC[C@H](C)[C@@H]1NC(=O)[C@H](Cc2ccc(O)cc2)NC(=O)[C@@H](N)CSSC[C@@H](C(=O)N2CCC[C@H]2C(=O)N[C@@H](CC(C)C)C(=O)NCC(N)=O)NC(=O)[C@H](CC(N)=O)NC(=O)[C@H](CCC(N)=O)NC1=O`: the Activity in experiment [1] is 546 U/mg; in the experiment filed under Gallus gallus, 507 U/mg.
For the molecule `CC[C@H](C)[C@@H]1NC(=O)[C@H](Cc2ccc(O)cc2)NC(=O)[C@@H](N)CSSCC[C@@H](C(=O)N2CCC[C@H]2C(=O)N[C@@H](CC(C)C)C(=O)NCC(N)=O)NC(=O)[C@H](CC(N)=O)NC(=O)[C@H](CCC(N)=O)NC1=O`, the Activity in experiment [1] turned out to be 12 U/mg; in the experiment listed under Gallus gallus, 0.2 U/mg.
The corresponding values for `CC[C@H](C)[C@@H]1NC(=O)[C@H](Cc2ccc(O)cc2)NC(=O)CSSCC[C@@H](C(=O)N2CCC[C@H]2C(=O)N[C@@H](CC(C)C)C(=O)NCC(N)=O)NC(=O)[C@H](CC(N)=O)NC(=O)[C@H](CCC(N)=O)NC1=O` (YIQN[hCys]PLG-NH2; linker N-5 via X2) are 37 U/mg and 0.3 U/mg.
Take `CC[C@H](C)[C@@H]1NC(=O)[C@H](Cc2ccc(O)cc2)NC(=O)[C@@H](N)CCSSCC[C@@H](C(=O)N2CCC[C@H]2C(=O)N[C@@H](CC(C)C)C(=O)NCC(N)=O)NC(=O)[C@H](CC(N)=O)NC(=O)[C@H](CCC(N)=O)NC1=O`: the Kb on Oxytocin receptor was 955 nM. Besides, in experiment [2], the pA2 is on record as 6.48.

For the origin of these results see ChEMBL document CHEMBL3271993, “Synthesis and some pharmacological properties of five analogs of oxytocin having L-homocysteine in position 6” (J Med Chem, 1976).
